Consider two compounds from ChEMBL document CHEMBL4823296, “NMR-Guided Design of Potent and Selective EphA4 Agonistic Ligands” (J Med Chem, 2021).

In brackets after ≈: the same amount, converted by molar mass. Activity calls are given as the source filed them. No cut-off for these calls is given here. Non-standard residues stand in square brackets, D forms with d. Residues, ends and D or L forms follow the SMILES beside them. *: point of attachment. Cyclohexanoyl(1S,3S-3-NH2) = N[C@H]1CCC[C@H](C(=O)*)C1; Trp(5-OH) = N[C@@H](Cc1c[nH]c2ccc(O)cc12)C(=O)O; NH(4-morpholinophenyl) = c1cc(N2CCOCC2)ccc1N*; Bip = N[C@@H](Cc1ccc(-c2ccccc2)cc1)C(=O)O; hArg = N=C(N)NCCCC[C@H](N)C(=O)O

Data set [1] can be described thus: Aqueous solubility of compound. As to conditions: buffer. The data set is classed as physicochemical.
In data set [2] the target is Ephrin type-A receptor 2 (Homo sapiens, UniProt P29317). Briefly: Binding affinity to N-terminal His tagged EphA2 LBD (27 to 200 residues) (unknown origin) expressed in Origami (DE3) cells by isothermal titration calorimetry. On the technique in general: Isothermal titration calorimetry measures the heat released or taken up as one component is titrated into another.

In data set [3] the test system is Neuron. Briefly: Cytoprotective activity against patient derived induced astrocyte-mediated B6-Cg-Tg(Hlxb9-GFP)1Tmj/J (Hb9-GFP) mouse motor neuron death at 100 uM measured after 3 days by imaging method. The following applies: time 3.0 day. The data set is classed as functional, tissue-based. The method, boiled down: (§1)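 Patient fibroblast-derived NPCs differentiated 5 days into induced astrocytes (DMEM, 10% FBS, 0.2% N2), seeded 10,000 per well; 24 h later GFP+ (HB9 promoter) motor neurons sorted from mouse embryoid bodies added at 10,000 per well together with compound. Imaged up to 3 days; neurons with neurites >50 μm counted alive, normalized to healthy-control survival; at least 2 independent experiments.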

The target in data set [4] is T1, Ephrin type-A receptor 4 (Homo sapiens, UniProt P54764). Briefly: Binding affinity to N-terminal His tagged EphA4 LBD (unknown origin) (29 to 209 residues) expressed in Rosetta-Gami B(DE3) cells by isothermal titration calorimetry.
Data set [5] concerns Neuron. Briefly: Cytoprotective activity against patient derived induced astrocyte-mediated B6-Cg-Tg(Hlxb9-GFP)1Tmj/J (Hb9-GFP) mouse motor neuron death at 10 uM measured after 3 days by imaging method. The following applies: time 3.0 day. The data set is classed as functional, tissue-based. An outline of the steps:
as §1

The target of data set [6] is Ephrin type-A receptor 4 (Mus musculus) (UniProt Q03137). Briefly: Agonist activity at EphA4 in B6-Cg-Tg(Hlxb9-GFP)1Tmj/J (Hb9-GFP) mouse spinal cord motor neurons assessed as induction of growth cone collapse at 1 to 10 uM in presence of ephrin A1-Fc by rhodamine-coupled phalloidin dye based inverted fluorescent microscopic method. As to conditions: filed as agonist, dose 1-10 µM. The method, boiled down: (§2)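 Primary Hb9-GFP mouse spinal cord motor neurons at 2 DIV treated as in receptor activation assay (30 min, 37°C), 1 or 10 μM, alone or with pre-clustered ephrinA1-Fc (2 μg/mL); 0.1% DMSO negative control. Fixed in 2% paraformaldehyde, F-actin stained with rhodamine-phalloidin, ChAT immunolabelled; 20× fluorescence imaging, percent collapsed growth cones, 100 images per group; SEM, n=4–6 coverslips.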

For data set [7] the target is unchanged. Briefly: Agonist activity at EphA4 in B6-Cg-Tg(Hlxb9-GFP)1Tmj/J (Hb9-GFP) mouse primary spinal cord motor neuron cells assessed as protein phosphorylation at […] residues at 1 to 10 uM incubated for 30 mins by Western blotting analysis. The following applies: filed as agonist, dose 1-10 µM. The method, boiled down: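 Hb9-GFP mouse motor neurons from P0–2 spinal cords (papain/DNase I dissociation, OptiPrep purification), plated on poly-D-lysine/laminin in Neurobasal/B27, then 5% horse serum plus CNTF; at 2 DIV treated 30 min at 37°C, 5% CO2/10% O2, at 1 or 10 μM; 0.1% DMSO, pre-clustered Fc and ephrinA1-Fc (2 μg/mL) controls. Lysates immunoprecipitated with anti-EphA4, blotted for phosphotyrosine, reprobed for EphA4; pEphA4/total EphA4 band density ratio; SEM, each experiment repeated 3 times.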
In general terms: Immunoblotting shows a protein as a band on a membrane.

Data set [8] addresses T1, Ephrin type-A receptor 4. Briefly: Displacement of EphrinA5 from N-terminal His tagged EphA4 LBD (unknown origin) (29 to 209 residues) expressed in Rosetta-Gami B(DE3) cells by 2D-[13C-1H] HSQC NMR spectroscopy. As to conditions: filed as agonist. The data set is classed as cell-based.
Data set [9] has as its target Ephrin type-A receptor 4 (Mus musculus) (UniProt Q03137). Briefly: Agonist activity at EphA4 in B6-Cg-Tg(Hlxb9-GFP)1Tmj/J (Hb9-GFP) mouse spinal cord motor neurons assessed as induction of growth cone collapse at 1 to 10 uM by rhodamine-coupled phalloidin dye based inverted fluorescent microscopic method. As to conditions: filed as agonist, dose 1-10 µM. The method, boiled down:
as §2

Chain of Ephrin type-A receptor 4 (Mus musculus) (Q03137 whole entry): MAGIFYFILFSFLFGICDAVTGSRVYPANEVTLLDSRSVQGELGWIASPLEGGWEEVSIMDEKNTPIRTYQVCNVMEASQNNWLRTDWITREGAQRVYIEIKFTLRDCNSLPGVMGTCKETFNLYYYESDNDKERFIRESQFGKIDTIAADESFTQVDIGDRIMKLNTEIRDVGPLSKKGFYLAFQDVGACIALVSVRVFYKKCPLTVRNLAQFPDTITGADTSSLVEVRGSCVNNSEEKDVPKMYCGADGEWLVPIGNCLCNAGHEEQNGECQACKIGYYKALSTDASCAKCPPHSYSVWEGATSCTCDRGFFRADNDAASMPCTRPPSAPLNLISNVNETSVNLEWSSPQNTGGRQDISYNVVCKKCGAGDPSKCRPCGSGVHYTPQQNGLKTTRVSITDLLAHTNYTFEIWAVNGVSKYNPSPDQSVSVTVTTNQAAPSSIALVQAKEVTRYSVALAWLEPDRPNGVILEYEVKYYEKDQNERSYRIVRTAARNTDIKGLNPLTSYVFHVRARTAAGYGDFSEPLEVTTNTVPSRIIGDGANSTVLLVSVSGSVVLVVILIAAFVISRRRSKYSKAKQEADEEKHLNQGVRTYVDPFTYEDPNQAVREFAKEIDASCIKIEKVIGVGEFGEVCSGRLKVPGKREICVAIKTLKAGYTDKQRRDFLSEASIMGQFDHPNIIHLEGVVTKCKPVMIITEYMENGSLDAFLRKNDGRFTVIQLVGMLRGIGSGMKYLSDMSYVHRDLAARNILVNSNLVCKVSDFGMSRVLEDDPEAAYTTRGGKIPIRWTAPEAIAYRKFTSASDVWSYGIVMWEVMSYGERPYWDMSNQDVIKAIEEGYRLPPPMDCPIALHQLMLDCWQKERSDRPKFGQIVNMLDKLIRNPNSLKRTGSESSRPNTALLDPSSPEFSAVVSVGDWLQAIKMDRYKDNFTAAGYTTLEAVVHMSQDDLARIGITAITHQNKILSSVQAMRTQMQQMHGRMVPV
T1 sequence (P54764 whole entry, the tested form may be a part): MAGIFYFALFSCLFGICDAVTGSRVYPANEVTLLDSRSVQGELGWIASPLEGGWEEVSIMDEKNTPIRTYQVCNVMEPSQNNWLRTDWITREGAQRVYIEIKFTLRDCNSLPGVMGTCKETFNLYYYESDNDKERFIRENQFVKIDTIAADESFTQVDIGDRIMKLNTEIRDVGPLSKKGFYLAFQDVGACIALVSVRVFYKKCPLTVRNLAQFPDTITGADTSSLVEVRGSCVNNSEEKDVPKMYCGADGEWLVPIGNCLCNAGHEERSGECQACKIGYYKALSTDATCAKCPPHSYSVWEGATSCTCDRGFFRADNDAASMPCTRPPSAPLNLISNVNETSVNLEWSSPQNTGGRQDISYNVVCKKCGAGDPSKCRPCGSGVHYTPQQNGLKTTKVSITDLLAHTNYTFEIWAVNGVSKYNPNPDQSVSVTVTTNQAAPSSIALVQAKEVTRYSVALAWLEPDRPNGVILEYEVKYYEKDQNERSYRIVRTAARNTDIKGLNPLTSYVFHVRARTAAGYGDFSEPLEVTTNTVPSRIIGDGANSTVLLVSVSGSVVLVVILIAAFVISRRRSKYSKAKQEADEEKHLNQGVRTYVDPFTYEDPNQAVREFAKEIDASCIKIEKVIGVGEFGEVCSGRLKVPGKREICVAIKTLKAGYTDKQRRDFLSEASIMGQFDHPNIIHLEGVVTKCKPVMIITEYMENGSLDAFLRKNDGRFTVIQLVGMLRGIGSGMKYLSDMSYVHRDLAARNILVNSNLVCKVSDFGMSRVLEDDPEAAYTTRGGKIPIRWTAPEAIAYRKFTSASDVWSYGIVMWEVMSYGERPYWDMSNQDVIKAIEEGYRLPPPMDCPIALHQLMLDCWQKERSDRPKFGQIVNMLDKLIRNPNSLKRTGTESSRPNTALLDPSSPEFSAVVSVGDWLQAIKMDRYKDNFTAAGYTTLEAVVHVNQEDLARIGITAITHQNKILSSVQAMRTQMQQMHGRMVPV
Chain of Ephrin type-A receptor 2 (P29317 whole entry, the tested form may be a part): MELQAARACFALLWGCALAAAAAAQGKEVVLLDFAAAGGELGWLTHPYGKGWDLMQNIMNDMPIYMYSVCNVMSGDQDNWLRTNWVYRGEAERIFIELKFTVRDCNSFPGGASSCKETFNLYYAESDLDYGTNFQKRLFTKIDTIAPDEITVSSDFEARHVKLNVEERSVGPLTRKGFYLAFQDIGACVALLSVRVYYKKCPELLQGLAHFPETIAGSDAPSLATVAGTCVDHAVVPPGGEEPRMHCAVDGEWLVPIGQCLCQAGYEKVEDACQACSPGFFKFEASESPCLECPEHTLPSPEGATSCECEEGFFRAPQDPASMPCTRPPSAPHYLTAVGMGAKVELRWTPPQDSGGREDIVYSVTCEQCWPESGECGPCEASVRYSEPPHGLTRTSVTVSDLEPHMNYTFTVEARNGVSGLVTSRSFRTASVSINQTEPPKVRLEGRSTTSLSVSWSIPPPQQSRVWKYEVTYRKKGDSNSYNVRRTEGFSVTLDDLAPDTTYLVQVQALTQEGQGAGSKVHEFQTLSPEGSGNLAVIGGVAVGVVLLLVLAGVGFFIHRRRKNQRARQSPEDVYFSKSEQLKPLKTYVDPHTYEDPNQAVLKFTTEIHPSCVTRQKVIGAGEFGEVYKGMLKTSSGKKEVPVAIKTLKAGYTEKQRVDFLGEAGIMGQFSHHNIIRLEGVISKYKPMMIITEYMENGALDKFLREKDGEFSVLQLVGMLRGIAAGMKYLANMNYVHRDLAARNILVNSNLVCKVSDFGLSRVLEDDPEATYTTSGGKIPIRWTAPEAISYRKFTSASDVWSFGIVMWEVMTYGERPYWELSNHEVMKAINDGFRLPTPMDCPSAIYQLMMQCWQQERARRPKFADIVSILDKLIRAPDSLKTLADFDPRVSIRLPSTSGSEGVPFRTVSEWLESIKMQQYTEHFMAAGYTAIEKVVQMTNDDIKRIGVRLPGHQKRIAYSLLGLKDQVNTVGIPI

Consider `COc1ccc2[nH]cc(CCNC(=O)[C@H](Cc3ccncc3)NC(=O)[C@H](Cc3ccc(Cl)cc3)NC(=O)[C@H](Cc3c[nH]c4ccc(O)cc34)NC(=O)CCCN)c2c1`, for which, in data set [1] (read-out: solubility), the solubility (usually the concentration that dissolves in the medium under given conditions) was determined as 100 µM (≈ 80.7 µg/mL). Besides, the Kd – broadly, the equilibrium constant for the complex coming apart – in [2] was “Not Active”. Moreover, the result in data set [3] was Active.

For `N=C(N)NCCCC[C@H](NC(=O)[C@H](Cc1ccc(-c2ccccc2)cc1)NC(=O)[C@H](Cc1c[nH]c2ccc(O)cc12)NC(=O)[C@H]1CCC[C@H](N)C1)C(=O)NCC(=O)Nc1ccc(N2CCOCC2)cc1` ({Cyclohexanoyl(1S,3S-3-NH2)}-[Trp(5-OH)][Bip][hArg]G-{NH(4-morpholinophenyl)}), the dissociation constant (Kd) in data set [4] came out at 113 nM. The result in data set [5], in data set [6], in [7], in data set [8] and in data set [9] was Active. Moreover, the solubility in [1] was greater than 50000 µM.
